According to ChEMBL document CHEMBL3871266, “Synthesis and cytotoxic activity of novel A-ring cleaved ursolic acid derivatives in human non-small cell lung cancer cells” (Eur J Med Chem, 2016):

Tests used:
[1] = Cytotoxicity against human LKB1-positive NCI-H460 cells assessed as reduction in cell viability measured after 72 hrs by CellTiter-Blue cell viability assay; type: functional, cell-based
How it was run: (§1)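 Monolayer cultures in RPMI-1640 with 10% FBS at 37°C, seeded at 850 (H460 CTR5), 660 (H460 LKB1+/+) or 1780 (H322) cells/well so that the end point reaches 70–80% confluence. Treated 72h; vehicle 0.15% DMSO. CellTiter-Blue added until colour change (50–60, 80–90 or 100–120 min respectively), fluorescence read at 590 nm. IC50 by nonlinear regression; three independent experiments.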

[2] = Cytotoxicity against human NCI-H460 cells expressing CTR5 gene assessed as reduction in cell viability measured after 72 hrs by CellTiter-Blue cell viability assay; type: functional, cell-based; how it was run: as §1
[3] = Cytotoxicity against human NCI-H322 cells assessed as reduction in cell viability measured after 72 hrs by CellTiter-Blue cell viability assay; type: functional, cell-based; how it was run: as §1
[4] = Cytotoxicity against human NCI-H322 spheroids assessed as reduction in cell viability measured after 96 hrs by CellTiter-Glo luminescence viability assay; type: functional; conditions: NCI-H322, 96 h
How it was run: (§2)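 Spheroids grown in round-bottom ultralow-attachment wells, 495 (H460 CTR5) or 650 (H322) cells/well. Drug exposure 96h with DMSO vehicle. CellTiter-Glo added, shaken 20 min, left 10 min, then luminescence read. IC50 by nonlinear regression; three independent experiments.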

[5] = Cytotoxicity against human NCI-H460 spheroids expressing CTR5 gene assessed as reduction in cell viability measured after 96 hrs by CellTiter-Glo luminescence viability assay; type: functional, cell-based; conditions: NCI-H460, 96 h; how it was run: as §2
NCI-H460 = test: Induction of autophagy in human NCI-H460 cells expressing CTR5 gene assessed as acidic vesicular organelle formation measured after 72 hrs by acridine orange dye based flow cytometry (reference value: 91.2%); type: functional
How it was run: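 H460 CTR5 cells plated in 6-well plates (0.095 × 10⁵ cells/well, RPMI-1640 with 10% FBS) and treated 24 h later with vehicle (0.15% DMSO), drug at 3 or 4 μM, or medium alone for 72 h. Bafilomycin A1 was added to the untreated well 30 min before staining as negative control. Cells were stained with acridine orange for 15 min at 37°C in the dark. Flow cytometry read the red/green (FL3/FL1) ratio; three independent experiments.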

[6] = Homo sapiens, NCI-H460, 72 h, read-out: IC50
[7] = Homo sapiens, NCI-H322, 72 h, read-out: IC50

Compound | IC50 [1, 6] [µM] | IC50 [2, 6] [µM] | IC50 [3, 7] [µM] | IC50 [4] [µM] | IC50 [5] [µM] | IC50 ([1]; nci-h460) | IC50 ([2]; nci-h460) | IC50 ([3]; nci-h322) | Activity (NCI-H460) [%]
C=C(C)[C@@H]1CC[C@]2(C)[C@H](C[C@@H](F)C34OC(=O)[C@@]5(CC[C@@H](C)[C@H](C)[C@@H]35)CC[C@]42C)[C@@]1(C)CCC(=O)NCc1ccc(C)cc1 | > 50 | > 50 | > 50 |  |  |  |  |  | 
C=C(C)[C@@H]1CC[C@]2(C)[C@H](C[C@@H](F)C34OC(=O)[C@@]5(CC[C@@H](C)[C@H](C)[C@@H]35)CC[C@]42C)[C@@]1(C)CCC(=O)NCCc1ccccc1 | > 50 | > 50 | > 50 |  |  |  |  |  | 
C=C(C)[C@@H]1CC[C@]2(C)[C@H](C[C@@H](F)C34OC(=O)[C@@]5(CC[C@@H](C)[C@H](C)[C@@H]35)CC[C@]42C)[C@@]1(C)CCC(=O)NCc1ccc(F)cc1 | > 50 | > 50 | > 50 |  |  |  |  |  | 
C=C(C)[C@@H]1CC[C@]2(C)[C@H](C[C@@H](F)C34OC(=O)[C@@]5(CC[C@@H](C)[C@H](C)[C@@H]35)CC[C@]42C)[C@@]1(C)CCC(=O)NCC | 7.8 | 5.3 | 7.3 | 11.6 | 5.7 |  |  |  | 
C[C@H]1[C@H](C)CC[C@]2(C(=O)O)CC[C@]3(C)C(=CC[C@@H]4[C@@]5(C)CC[C@H](O)C(C)(C)[C@@H]5CC[C@]43C)[C@H]12 [URSOLIC ACID] | 21.1 | 14.8 | 15.3 | 18.2 | 30.8 |  |  |  | 
C[C@H]1[C@H](C)CC[C@@]23CC[C@]4(C)C(OC2=O)([C@H](F)C[C@@H]2[C@@]5(C)CCC(=O)NC(C)(C)[C@@H]5CC[C@]24C)[C@H]13 | 13.5 | > 25 | > 25 |  |  |  |  |  | 
C=C(C)[C@@H]1CC[C@]2(C)[C@H](C[C@@H](F)C34OC(=O)[C@@]5(CC[C@@H](C)[C@H](C)[C@@H]35)CC[C@]42C)[C@@]1(C)CCC(=O)NCCc1ccccc1OC | > 50 | > 50 | > 50 |  |  |  |  |  | 
C[C@H]1[C@H](C)CC[C@@]23CC[C@]4(C)C(OC2=O)([C@H](F)C[C@@H]2[C@@]5(C)CCC(=O)OC(C)(C)[C@@H]5CC[C@]24C)[C@H]13 |  |  |  |  |  | Nd(Insoluble) | Nd(Insoluble) | Nd(Insoluble) | 
C=C(C)[C@@H]1CC[C@]2(C)[C@H](C[C@@H](F)C34OC(=O)[C@@]5(CC[C@@H](C)[C@H](C)[C@@H]35)CC[C@]42C)[C@@]1(C)CCC(=O)NC | 6.7 | 4.5 | 6.8 | 12.1 | 3 |  |  |  | 
C=C(C)[C@@H]1CC[C@]2(C)[C@H](C[C@@H](F)C34OC(=O)[C@@]5(CC[C@@H](C)[C@H](C)[C@@H]35)CC[C@]42C)[C@@]1(C)CCC(=O)O | > 50 | > 50 | > 50 |  |  |  |  |  | 
CO/C1=C\C(C)=C\[C@@H](C)[C@@H](O)[C@@H](C)C/C(C)=C/C=C/[C@H](OC)[C@@H]([C@@H](C)[C@@H](O)[C@H](C)[C@@]2(O)C[C@@H](O)[C@H](C)[C@@H](C(C)C)O2)OC1=O [BAFILOMYCIN A1] |  |  |  |  |  |  |  |  | 100
C=C(C)[C@@H]1CC[C@]2(C)[C@H](C[C@@H](F)C34OC(=O)[C@@]5(CC[C@@H](C)[C@H](C)[C@@H]35)CC[C@]42C)[C@@]1(C)CCC(N)=O | 21.8 | 23 | 24.1 |  |  |  |  |  | 
C=C(C)[C@@H]1CC[C@]2(C)[C@H](C[C@@H](F)C34OC(=O)[C@@]5(CC[C@@H](C)[C@H](C)[C@@H]35)CC[C@]42C)[C@@]1(C)CCC(=O)NCCc1cccc(Cl)c1 | > 50 | > 50 | > 50 |  |  |  |  |  | 
C[C@H]1[C@H](C)CC[C@@]23CC[C@]4(C)C(OC2=O)([C@H](F)C[C@@H]2[C@@]5(C)CC[C@H](O)C(C)(C)[C@@H]5CC[C@]24C)[C@H]13 | 18.7 | 19.3 | 14.3 |  | 19.5 |  |  |  | 
C[C@H]1[C@H](C)CC[C@@]23CC[C@]4(C)C(OC2=O)([C@H](F)C[C@@H]2[C@@]5(C)CCC(=O)C(C)(C)[C@@H]5CC[C@]24C)[C@H]13 | > 50 | > 50 | > 50 |  |  |  |  |  | 
C=C(C)[C@@H]1CC[C@]2(C)[C@H](C[C@@H](F)C34OC(=O)[C@@]5(CC[C@@H](C)[C@H](C)[C@@H]35)CC[C@]42C)[C@@]1(C)CCC(=O)Nc1ccccc1 | > 50 | > 50 | > 50 |  |  |  |  |  | 
C=C(C)[C@@H]1CC[C@]2(C)[C@H](C[C@@H](F)C34OC(=O)[C@@]5(CC[C@@H](C)[C@H](C)[C@@H]35)CC[C@]42C)[C@@]1(C)CCC#N | > 17 | > 17 | > 17 |  |  |  |  |  | 
